Article PMC8263925 (The Journal of General Physiology, 2021)
Where a chain is given by its changes, count along the chain named.

Tests used:
Hv1 WT = biological target: T1, Hv1 WT (Homo sapiens, UniProt Q96D96); test: Inside-out patch, pulsed application of inhibitor to the closed channel; assay type: cell-based; settings: for channel inhibition under pulsed conditions: 100 µM pulses
T1 sequence (Q96D96 1-273): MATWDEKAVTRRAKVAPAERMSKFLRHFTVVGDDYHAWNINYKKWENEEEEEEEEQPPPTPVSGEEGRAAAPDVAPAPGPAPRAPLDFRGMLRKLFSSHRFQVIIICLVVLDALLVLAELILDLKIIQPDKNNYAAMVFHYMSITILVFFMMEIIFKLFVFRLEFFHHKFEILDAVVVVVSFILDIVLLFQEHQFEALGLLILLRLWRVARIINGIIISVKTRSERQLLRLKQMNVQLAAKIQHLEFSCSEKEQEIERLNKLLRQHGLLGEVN
Method in brief: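 WT channel, inside-out oocyte patches, pH 6.0. Test compound (100 µM) applied in 3 s pulses while the membrane was held closed at −40 mV, or at 0 mV or −80 mV. Current read after each pulse with a step to +120 mV. Control pulses of a reference Hv1 inhibitor given first to confirm complete washout between depolarizations.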

Hv1 D112E = biological target: T2, Hv1 D112E (Homo sapiens, UniProt Q96D96, D112E); test: Inside-out patch time course of inhibition, mutant channel; assay type: cell-based; settings: 50 µM, RDT 0.1
T2 sequence (Q96D96 1-273 D112E): T1 sequence (Q96D96 1-273) with D112E
Method in brief: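 Mutant channel expressed in oocytes. Inside-out patches, pH 6.0 both sides, 22 ± 1°C. Holding −40 mV, depolarizations to +120 mV at relative depolarization time 0.1 (2 s/20 s) to follow slow kinetics, with matched WT comparison. 50 µM perfused into bath. Isochronal end-pulse current, leak- and rundown-corrected. Decay fitted with a double-exponential function for fast and slow components.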

Hv1 F150A = biological target: T3, Hv1 F150A (Homo sapiens, UniProt Q96D96, F150A); test: Inside-out patch time course of inhibition, mutant channel; assay type: cell-based; settings: 0.1 µM, SEM, n = 5
T3 sequence (Q96D96 1-273 F150A): T1 sequence (Q96D96 1-273) with F150A

Hv1 S181A = test: Inside-out patch time course of inhibition, mutant channel; assay type: cell-based, human; settings: 50 µM
Method in brief: (§1)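 Xenopus oocytes injected with mutant-channel mRNA 1–3 d earlier, kept at 18°C in ND96. Inside-out patches at 22 ± 1°C in symmetric Mes/TEA solutions, pH 6.0. Held at −40 mV and pulsed to +120 mV at relative depolarization time 0.2 (3 s/15 s). 50 µM perfused into bath. End-pulse current leak- and rundown-corrected. Decay fitted double-exponentially (τfast, τslow, cfast, cslow); washout recovery single-exponentially (τoff).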

Hv1 R211A = test: as above; assay type: cell-based, human; settings: 50 µM
Method in brief: as §1

Hv1 F156A = biological target: T4, Hv1 F156A (Homo sapiens, UniProt Q96D96, F156A); test: as above; assay type: cell-based; settings: 50 µM
T4 sequence (Q96D96 1-273 F156A): T1 sequence (Q96D96 1-273) with F156A
Method in brief: as §1

Hv1 K157Q = biological target: T5, Hv1 K157Q (Homo sapiens, UniProt Q96D96, K157Q); test: as above; assay type: cell-based; settings: 50 µM
T5 sequence (Q96D96 1-273 K157Q): T1 sequence (Q96D96 1-273) with K157Q
Method in brief: as §1

Hv1 D174E = biological target: T6, Hv1 D174E (Homo sapiens, UniProt Q96D96, D174E); test: as above; assay type: cell-based
T6 sequence (Q96D96 1-273 D174E): T1 sequence (Q96D96 1-273) with D174E
Method in brief: as §1

Hv1 W207Y = biological target: T7, Hv1 W207Y (Homo sapiens, UniProt Q96D96, W207Y); test: as above; assay type: cell-based; settings: 50 µM
T7 sequence (Q96D96 1-273 W207Y): T1 sequence (Q96D96 1-273) with W207Y
Method in brief: as §1

Compound: Cc1[nH]c(N)nc1CCC(=O)c1cc(F)cc(F)c1 [HIF, 3-(2-amino-5-methyl-1H-imidazol-4-yl)-1-(3,5-difluorophenyl)propan-1-one]
- τ of current decay under pulsed application (Hv1 WT; 100 μM for 3 s pulses, membrane at −40 mV during application, single-exponential): 46 ± 4 s
- channel inhibition under pulsed conditions (Hv1 WT; membrane held at 0 mV): 55 ± 3%
- channel inhibition under pulsed conditions (Hv1 WT; membrane held at −80 mV): 33 ± 4%
- fast component of the inhibition process (Hv1 D112E): eliminated
- slow component of the inhibition process (Hv1 D112E): unaffected
- ratio between the peak current and the current at the end of the depolarization step in the presence of the inhibitor (Hv1 F150A): 2.5 ± 0.5
- higher inhibition vs WT (Hv1 S181A): 7%
- reduction in τslow vs WT (Hv1 S181A): 26%
- higher inhibition (decreased steady-state remaining current) vs WT (Hv1 R211A): 15%
- reduction in τslow vs WT (Hv1 R211A): 64%
- effect of mutation on inhibition (Hv1 F156A): did not result in any significant change
- reduction of the extent of inhibition vs WT (Hv1 K157Q): 46%
- τslow (Hv1 K157Q): > 200 s
- reduction of the extent of inhibition vs WT (Hv1 D174E; 50 µM): 35%
- τslow (Hv1 D174E; 50 µM, too slow to be accurately quantified): > 200 s
- τoff, recovery from inhibition (Hv1 D174E; after 50 µM, RDT = 0.2): 37 ± 6 s
- reduction of the extent of inhibition vs WT (Hv1 W207Y): 38%
- τslow (Hv1 W207Y): > 200 s
